Laboratory results reported in ChEMBL document CHEMBL4393701, “Appendix A. dithioloquinolinethiones as new potential multitargeted antibacterial and antifungal agents: Synthesis, biological evaluation and molecular docking studies” (2019).
≈ marks a conversion by molar mass, not a printed value.

What was measured:
Penicillium ochrochloron [1] = experiment: Fungicidal activity against Penicillium ochrochloron ATCC 9112 incubated for 72 hrs followed by sub-culturing on broth malt medium and measured after 72 hrs; format: functional; details: ATCC 9112, 72 h
Summary of the method: (§1)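 After 72 h exposure in malt broth, 2 µL from test wells was subcultured into wells holding 100 µL broth and incubated a further 72 h at 28 °C. MFC is the lowest concentration with no visible growth, taken as 99.5% kill of the original inoculum. Three independent experiments in duplicate.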

Aspergillus fumigatus [2] = experiment: Fungicidal activity against Aspergillus fumigatus ATCC 1022 incubated for 72 hrs followed by sub-culturing on broth malt medium and measured after 72 hrs; format: functional; details: ATCC 1022, 72 h; summary of the method: as §1
Aspergillus ochraceus [3] = experiment: Fungicidal activity against Aspergillus ochraceus ATCC 12066 incubated for 72 hrs followed by sub-culturing on broth malt medium and measured after 72 hrs; format: functional; details: ATCC 12066, 72 h; summary of the method: as §1
Salmonella typhimurium [4] = experiment: Bactericidal activity against Salmonella typhimurium ATCC 13311 incubated for 24 hrs followed by re-plating on tryptic soy broth; format: functional, Salmonella enterica subsp. enterica serovar Typhimurium; details: Salmonella enterica, ATCC 13311, 24 h
Summary of the method: (§2)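 Bacteria were grown in tryptic soy broth, 1.0×10^4 CFU per well, with compounds in 5% DMSO at 0.001-1.0 mg/ml for 24 h at 37 °C. Then 10 µL was subcultured into fresh TSB. MBC is the lowest concentration showing no growth after subculture, taken as 99.5% kill of the original inoculum. Duplicates, repeated three times.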

Trichoderma viride [5] = experiment: Fungicidal activity against Trichoderma viride IAM 5061 incubated for 72 hrs followed by sub-culturing on broth malt medium and measured after 72 hrs; format: functional; details: IAM 5061, 72 h; summary of the method: as §1
Penicillium ochrochloron [6] = experiment: Antifungal activity against Penicillium ochrochloron ATCC 9112 after 72 hrs by microdilution technique; format: functional; details: ATCC 9112, 72 h
Summary of the method: (§3)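 Spores were washed off malt agar with 0.85% saline containing 0.1% Tween 80 and adjusted to about 1.0×10^5 per well. Compounds in 5% DMSO were serially diluted (0.001-1.0 mg/ml) in malt broth with inoculum. Plates were shaken at 160 rpm for 72 h at 28 °C. MIC is the lowest concentration without visible growth under a binocular microscope. Three independent experiments in duplicate.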

[7] = Antifungal activity against Penicillium funiculosum ATCC 36839 after 72 hrs by microdilution technique; format: functional; details: Talaromyces pinophilus, ATCC 36839, 72 h; summary of the method: as §3
Aspergillus fumigatus [8] = experiment: Antifungal activity against Aspergillus fumigatus ATCC 1022 after 72 hrs by microdilution technique; format: functional; details: ATCC 1022, 72 h; summary of the method: as §3
Salmonella typhimurium [9] = experiment: Antibacterial activity against Salmonella typhimurium ATCC 13311 after 24 hrs by iodonitrotetrazolium chloride dye based microdilution method; format: functional, Salmonella enterica subsp. enterica serovar Typhimurium; details: Salmonella enterica, ATCC 13311, 24 h
Summary of the method: (§4)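 Fresh overnight cultures adjusted spectrophotometrically to 1×10^5 CFU/mL, giving 1.0×10^4 CFU per well in tryptic soy broth. Compounds were dissolved in 5% DMSO and tested at 0.001-1.0 mg/ml by serial dilution; 5% DMSO was the negative control. After 24 h at 37 °C, 0.2 mg/mL INT solution was added for 30 min at 37 °C and OD read at 655 nm. MIC is the lowest concentration giving significant growth inhibition versus the positive control. Duplicates, repeated three times.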

Penicillium cyclopium [10] = experiment: Antifungal activity against Penicillium verrucosum var. cyclopium food isolate after 72 hrs by microdilution technique; format: functional; summary of the method: as §3
Aspergillus versicolor [11] = experiment: Fungicidal activity against Aspergillus versicolor ATCC 11730 incubated for 72 hrs followed by sub-culturing on broth malt medium and measured after 72 hrs; format: functional; details: ATCC 11730, 72 h; summary of the method: as §1
Escherichia coli [12] = experiment: Antibacterial activity against Escherichia coli ATCC 35210 after 24 hrs by iodonitrotetrazolium chloride dye based microdilution method; format: functional; details: ATCC 35210, 24 h; summary of the method: as §4
Pseudomonas aeruginosa [13] = experiment: Antibacterial activity against Pseudomonas aeruginosa ATCC 27853 after 24 hrs by iodonitrotetrazolium chloride dye based microdilution method; format: functional; details: ATCC 27853, 24 h; summary of the method: as §4
Aspergillus niger [14] = experiment: Antifungal activity against Aspergillus niger ATCC 6275 after 72 hrs by microdilution technique; format: functional; details: ATCC 6275, 72 h; summary of the method: as §3
Enterobacter cloacae [15] = experiment: Antibacterial activity against Enterobacter cloacae clinical isolate after 24 hrs by iodonitrotetrazolium chloride dye based microdilution method; format: functional; summary of the method: as §4
[16] = Fungicidal activity against Penicillium funiculosum ATCC 36839 incubated for 72 hrs followed by sub-culturing on broth malt medium and measured after 72 hrs; format: functional; details: Talaromyces pinophilus, ATCC 36839, 72 h; summary of the method: as §1
Aspergillus ochraceus [17] = experiment: Antifungal activity against Aspergillus ochraceus ATCC 12066 after 72 hrs by microdilution technique; format: functional; details: ATCC 12066, 72 h; summary of the method: as §3
Micrococcus flavus [18] = experiment: Bactericidal activity against Micrococcus flavus ATCC 10240 incubated for 24 hrs followed by re-plating on tryptic soy broth; format: functional; details: ATCC 10240, 24 h; summary of the method: as §2
Staphylococcus aureus [19] = experiment: Bactericidal activity against Staphylococcus aureus ATCC 6538 incubated for 24 hrs followed by re-plating on tryptic soy broth; format: functional; details: ATCC 6538, 24 h; summary of the method: as §2
Staphylococcus aureus [20] = experiment: Antibacterial activity against Staphylococcus aureus ATCC 6538 after 24 hrs by iodonitrotetrazolium chloride dye based microdilution method; format: functional; details: ATCC 6538, 24 h; summary of the method: as §4
Aspergillus versicolor [21] = experiment: Antifungal activity against Aspergillus versicolor ATCC 11730 after 72 hrs by microdilution method; format: functional; details: ATCC 11730, 72 h; summary of the method: as §3
Pseudomonas aeruginosa [22] = experiment: Bactericidal activity against Pseudomonas aeruginosa ATCC 27853 incubated for 24 hrs followed by re-plating on tryptic soy broth; format: functional; details: ATCC 27853, 24 h; summary of the method: as §2
Listeria monocytogenes [23] = experiment: Antibacterial activity against Listeria monocytogenes NCTC 7973 after 24 hrs by iodonitrotetrazolium chloride dye based microdilution method; format: functional; details: NCTC 7973, 24 h; summary of the method: as §4
Bacillus cereus [24] = experiment: Antibacterial activity against Bacillus cereus clinical isolate after 24 hrs by iodonitrotetrazolium chloride dye based microdilution assay; format: functional; summary of the method: as §4
Aspergillus niger [25] = experiment: Fungicidal activity against Aspergillus niger ATCC 6275 incubated for 72 hrs followed by sub-culturing on broth malt medium and measured after 72 hrs; format: functional; details: ATCC 6275, 72 h; summary of the method: as §1
Penicillium cyclopium [26] = experiment: Fungicidal activity against Penicillium verrucosum var. cyclopium food isolate incubated for 72 hrs followed by sub-culturing on broth malt medium and measured after 72 hrs; format: functional; summary of the method: as §1
Micrococcus flavus [27] = experiment: Antibacterial activity against Micrococcus flavus ATCC 10240 after 24 hrs by iodonitrotetrazolium chloride dye based microdilution method; format: functional; details: ATCC 10240, 24 h; summary of the method: as §4
Listeria monocytogenes [28] = experiment: Bactericidal activity against Listeria monocytogenes NCTC 7973 incubated for 24 hrs followed by re-plating on tryptic soy broth; format: functional; details: NCTC 7973, 24 h; summary of the method: as §2
Trichoderma viride [29] = experiment: Antifungal activity against Trichoderma viride IAM 5061 after 72 hrs by microdilution technique; format: functional; details: IAM 5061, 72 h; summary of the method: as §3
Enterobacter cloacae [30] = experiment: Bactericidal activity against Enterobacter cloacae incubated for 24 hrs followed by re-plating on tryptic soy broth; format: functional; summary of the method: as §2
Escherichia coli [31] = experiment: Bactericidal activity against Escherichia coli ATCC 35210 incubated for 24 hrs followed by re-plating on tryptic soy broth; format: functional; details: ATCC 35210, 24 h; summary of the method: as §2
Bacillus cereus [32] = experiment: Bactericidal activity against Bacillus cereus clinical isolate incubated for 24 hrs followed by re-plating on tryptic soy broth; format: functional; summary of the method: as §2

MIC (Penicillium ochrochloron [6]) [×10⁻² mM] | MIC [7] [×10⁻² mM] | MIC (Aspergillus fumigatus [8]) [×10⁻² mM] | MIC (Salmonella typhimurium [9]) [µM] | MIC (Penicillium cyclopium [10]) [×10⁻² mM] | MIC (Escherichia coli [12]) [µM] | MIC (Pseudomonas aeruginosa [13]) [µM] | MIC (Aspergillus niger [14]) [×10⁻² mM] | MIC (Enterobacter cloacae [15]) [µM] | MIC (Aspergillus ochraceus [17]) [×10⁻² mM] | MIC (Staphylococcus aureus [20]) [µM] | SMILES | MFC (Penicillium ochrochloron [1]) [×10⁻² mM] | MFC (Aspergillus fumigatus [2]) [×10⁻² mM] | MFC (Aspergillus ochraceus [3]) [×10⁻² mM] | MBC (Salmonella typhimurium [4]) [µM] | MFC (Trichoderma viride [5]) [×10⁻² mM] | MFC (Aspergillus versicolor [11]) [×10⁻² mM] | MFC [16] [×10⁻² mM] | MBC (Micrococcus flavus [18]) [µM] | MBC (Staphylococcus aureus [19]) [µM] | further results
7.8 | 15.6 | 7.8 | 0.3 (≈ 0.115 µg/mL) | 7.8 | 12.1 (≈ 4.65 µg/mL) | 0.3 (≈ 0.115 µg/mL) | 1.56 | 0.3 (≈ 0.115 µg/mL) | 14.6 | 0.3 (≈ 0.115 µg/mL) | Cc1ccc2c(c1)-c1c(ssc1=S)C(C)(C)N2C(=O)c1cccnc1 | 15.6 | 15.6 | 31.2 | 0.6 (≈ 0.231 µg/mL) | 2.08 | 15.6 | 31.2 | 0.6 (≈ 0.231 µg/mL) | 0.6 (≈ 0.231 µg/mL) | MIC (Aspergillus versicolor [21]): 7.8 ×10⁻² mM; MBC (Pseudomonas aeruginosa [22]): 0.6 µM (≈ 0.231 µg/mL); MIC (Listeria monocytogenes [23]): 0.3 µM (≈ 0.115 µg/mL); MIC (Bacillus cereus [24]): 12.1 µM (≈ 4.65 µg/mL); MFC (Aspergillus niger [25]): 7.8 ×10⁻² mM; MFC (Penicillium cyclopium [26]): 15.6 ×10⁻² mM; MIC (Micrococcus flavus [27]): 12.1 µM (≈ 4.65 µg/mL); MBC (Listeria monocytogenes [28]): 0.6 µM (≈ 0.231 µg/mL); MIC (Trichoderma viride [29]): 1.04 ×10⁻² mM; MBC (Enterobacter cloacae [30]): 0.6 µM (≈ 0.231 µg/mL); MBC (Escherichia coli [31]): 0.6 µM (≈ 0.231 µg/mL); MBC (Bacillus cereus [32]): 0.6 µM (≈ 0.231 µg/mL)
3.82 | 11.5 | 7.64 | 38.2 (≈ 15 µg/mL) | 11.5 | 38.2 (≈ 15 µg/mL) | 38.2 (≈ 15 µg/mL) | 15.2 | 38.2 (≈ 15 µg/mL) | 15.2 | 38.2 (≈ 15 µg/mL) | CC1(C)c2ssc(=S)c2-c2cccc3c2N1C(=O)/C3=N/NC(N)=S | 7.64 | 15.2 | 30.6 | 76.4 (≈ 30 µg/mL) | 3.82 | 30.6 | 30.6 | 76.4 (≈ 30 µg/mL) | 76.4 (≈ 30 µg/mL) | MIC (Aspergillus versicolor [21]): 11.5 ×10⁻² mM; MBC (Pseudomonas aeruginosa [22]): 76.4 µM (≈ 30 µg/mL); MIC (Listeria monocytogenes [23]): 38.2 µM (≈ 15 µg/mL); MIC (Bacillus cereus [24]): 38.2 µM (≈ 15 µg/mL); MFC (Aspergillus niger [25]): 30.6 ×10⁻² mM; MFC (Penicillium cyclopium [26]): 30.6 ×10⁻² mM; MIC (Micrococcus flavus [27]): 38.2 µM (≈ 15 µg/mL); MBC (Listeria monocytogenes [28]): 76.4 µM (≈ 30 µg/mL); MIC (Trichoderma viride [29]): 1.52 ×10⁻² mM; MBC (Enterobacter cloacae [30]): 76.4 µM (≈ 30 µg/mL); MBC (Escherichia coli [31]): 76.4 µM (≈ 30 µg/mL); MBC (Bacillus cereus [32]): 76.4 µM (≈ 30 µg/mL)
